Experimental data: ChEMBL document CHEMBL3425433, “Discovery of bicyclic pyrazoles as class III histone deacetylase SIRT1 and SIRT2 inhibitors” (Bioorg Med Chem Lett, 2015)
Activity calls are given as the source filed them. No cut-off for these calls is given here.

Key:
[1] = target: Histone deacetylase 5 (Homo sapiens) (UniProt Q9UQL6); test: Inhibition of HDAC5 (unknown origin)
[2] = target: T1, NAD-dependent protein deacetylase sirtuin-1 (Homo sapiens) (UniProt Q96EB6); test: Inhibition of His-tagged human recombinant SIRT1 expressed in Escherichia coli at 20 uM using Cbz-Lys(Ac)-AMC as substrate by fluorescence assay
T1 sequence (whole entry): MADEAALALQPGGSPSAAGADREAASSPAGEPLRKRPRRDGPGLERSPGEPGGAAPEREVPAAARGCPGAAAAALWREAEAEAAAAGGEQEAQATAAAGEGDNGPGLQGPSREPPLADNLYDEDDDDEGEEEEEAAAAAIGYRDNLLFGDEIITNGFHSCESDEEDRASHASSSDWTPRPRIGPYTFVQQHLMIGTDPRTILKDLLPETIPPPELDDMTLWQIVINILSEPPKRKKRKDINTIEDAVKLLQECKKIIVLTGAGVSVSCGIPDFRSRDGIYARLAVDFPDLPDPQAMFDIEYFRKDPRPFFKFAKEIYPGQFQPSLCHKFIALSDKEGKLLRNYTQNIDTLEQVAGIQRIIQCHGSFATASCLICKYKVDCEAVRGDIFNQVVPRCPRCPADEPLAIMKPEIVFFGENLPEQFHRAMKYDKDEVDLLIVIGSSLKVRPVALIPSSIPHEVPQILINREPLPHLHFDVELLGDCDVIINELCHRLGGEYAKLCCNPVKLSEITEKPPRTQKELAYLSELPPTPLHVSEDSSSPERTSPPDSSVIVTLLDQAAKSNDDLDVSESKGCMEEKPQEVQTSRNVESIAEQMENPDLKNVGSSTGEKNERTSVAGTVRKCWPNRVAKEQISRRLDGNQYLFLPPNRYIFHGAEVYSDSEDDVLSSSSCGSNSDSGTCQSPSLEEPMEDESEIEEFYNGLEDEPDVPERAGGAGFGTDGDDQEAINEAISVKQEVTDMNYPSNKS
Outline: (§1)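 Fluorescence deacetylase assay with in-house Cbz-Lys(Ac)-AMC substrate. Values are means of three experiments on racemic material. Single-point lines were tested at 20 µM, and less than 20% inhibition was scored as no inhibition.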

[3] = target: Histone deacetylase 4 (Homo sapiens) (UniProt P56524); test: Inhibition of HDAC4 (unknown origin)
[4] = target: T2, Protein deacetylase HDAC6 (Homo sapiens) (UniProt Q9UBN7); test: Inhibition of HDAC6 (unknown origin)
T2 sequence (whole entry): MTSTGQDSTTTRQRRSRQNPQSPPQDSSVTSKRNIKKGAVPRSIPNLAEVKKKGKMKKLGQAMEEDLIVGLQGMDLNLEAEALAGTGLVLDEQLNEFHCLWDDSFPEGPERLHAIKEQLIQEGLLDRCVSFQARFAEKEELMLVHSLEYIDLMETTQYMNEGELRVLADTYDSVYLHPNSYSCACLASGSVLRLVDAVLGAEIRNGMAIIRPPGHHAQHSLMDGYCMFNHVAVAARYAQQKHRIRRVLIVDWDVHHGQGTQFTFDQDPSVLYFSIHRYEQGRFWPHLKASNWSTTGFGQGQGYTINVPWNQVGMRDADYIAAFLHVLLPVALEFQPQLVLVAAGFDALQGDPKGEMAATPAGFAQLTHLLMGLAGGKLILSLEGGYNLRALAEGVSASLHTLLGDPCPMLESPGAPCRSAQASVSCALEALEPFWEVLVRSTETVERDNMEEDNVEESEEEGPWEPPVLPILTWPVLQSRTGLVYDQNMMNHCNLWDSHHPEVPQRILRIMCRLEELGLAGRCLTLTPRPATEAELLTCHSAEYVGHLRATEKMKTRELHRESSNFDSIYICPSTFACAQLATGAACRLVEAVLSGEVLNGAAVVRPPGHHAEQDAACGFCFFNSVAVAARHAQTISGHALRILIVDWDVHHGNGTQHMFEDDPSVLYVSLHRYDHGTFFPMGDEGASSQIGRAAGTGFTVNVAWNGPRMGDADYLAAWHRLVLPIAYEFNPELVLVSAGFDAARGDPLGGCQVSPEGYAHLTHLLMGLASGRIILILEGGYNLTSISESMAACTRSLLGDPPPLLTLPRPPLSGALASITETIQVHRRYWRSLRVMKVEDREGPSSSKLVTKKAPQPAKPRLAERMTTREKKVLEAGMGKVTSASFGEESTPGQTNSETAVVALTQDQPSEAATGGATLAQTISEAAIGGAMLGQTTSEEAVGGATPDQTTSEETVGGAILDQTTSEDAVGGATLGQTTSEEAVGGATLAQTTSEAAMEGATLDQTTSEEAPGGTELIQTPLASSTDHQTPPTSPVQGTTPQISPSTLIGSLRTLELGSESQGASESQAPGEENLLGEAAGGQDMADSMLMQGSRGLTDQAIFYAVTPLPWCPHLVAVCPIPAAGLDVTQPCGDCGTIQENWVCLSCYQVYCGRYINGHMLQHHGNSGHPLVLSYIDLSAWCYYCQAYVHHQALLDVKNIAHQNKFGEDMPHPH

Histone deacetylase 2 = Histone deacetylase 2 (Homo sapiens, UniProt Q92769); test: Inhibition of HDAC2 (unknown origin)
Histone deacetylase 1 = Histone deacetylase 1 (Homo sapiens, UniProt Q13547); test: Inhibition of HDAC1 (unknown origin)
[5] = target: T3, NAD-dependent protein deacetylase sirtuin-2 (Homo sapiens) (UniProt Q8IXJ6); test: Inhibition of His-tagged human recombinant SIRT2 expressed in Escherichia coli at 20 uM using Cbz-Lys(Ac)-AMC as substrate by fluorescence assay; outline: as §1
T3 sequence (whole entry): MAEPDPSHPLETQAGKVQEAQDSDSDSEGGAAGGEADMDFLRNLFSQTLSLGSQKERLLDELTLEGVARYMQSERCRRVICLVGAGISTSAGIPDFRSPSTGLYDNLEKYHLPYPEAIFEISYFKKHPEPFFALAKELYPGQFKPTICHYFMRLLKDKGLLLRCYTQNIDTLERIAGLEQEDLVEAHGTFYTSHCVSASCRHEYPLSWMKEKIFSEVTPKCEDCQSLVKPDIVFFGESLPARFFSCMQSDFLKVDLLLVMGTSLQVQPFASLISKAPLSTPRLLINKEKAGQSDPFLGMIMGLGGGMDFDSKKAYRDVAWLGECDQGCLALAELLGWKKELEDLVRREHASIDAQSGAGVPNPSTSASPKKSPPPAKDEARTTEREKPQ

Chain of Histone deacetylase 4 (Homo sapiens) (P56524 whole entry): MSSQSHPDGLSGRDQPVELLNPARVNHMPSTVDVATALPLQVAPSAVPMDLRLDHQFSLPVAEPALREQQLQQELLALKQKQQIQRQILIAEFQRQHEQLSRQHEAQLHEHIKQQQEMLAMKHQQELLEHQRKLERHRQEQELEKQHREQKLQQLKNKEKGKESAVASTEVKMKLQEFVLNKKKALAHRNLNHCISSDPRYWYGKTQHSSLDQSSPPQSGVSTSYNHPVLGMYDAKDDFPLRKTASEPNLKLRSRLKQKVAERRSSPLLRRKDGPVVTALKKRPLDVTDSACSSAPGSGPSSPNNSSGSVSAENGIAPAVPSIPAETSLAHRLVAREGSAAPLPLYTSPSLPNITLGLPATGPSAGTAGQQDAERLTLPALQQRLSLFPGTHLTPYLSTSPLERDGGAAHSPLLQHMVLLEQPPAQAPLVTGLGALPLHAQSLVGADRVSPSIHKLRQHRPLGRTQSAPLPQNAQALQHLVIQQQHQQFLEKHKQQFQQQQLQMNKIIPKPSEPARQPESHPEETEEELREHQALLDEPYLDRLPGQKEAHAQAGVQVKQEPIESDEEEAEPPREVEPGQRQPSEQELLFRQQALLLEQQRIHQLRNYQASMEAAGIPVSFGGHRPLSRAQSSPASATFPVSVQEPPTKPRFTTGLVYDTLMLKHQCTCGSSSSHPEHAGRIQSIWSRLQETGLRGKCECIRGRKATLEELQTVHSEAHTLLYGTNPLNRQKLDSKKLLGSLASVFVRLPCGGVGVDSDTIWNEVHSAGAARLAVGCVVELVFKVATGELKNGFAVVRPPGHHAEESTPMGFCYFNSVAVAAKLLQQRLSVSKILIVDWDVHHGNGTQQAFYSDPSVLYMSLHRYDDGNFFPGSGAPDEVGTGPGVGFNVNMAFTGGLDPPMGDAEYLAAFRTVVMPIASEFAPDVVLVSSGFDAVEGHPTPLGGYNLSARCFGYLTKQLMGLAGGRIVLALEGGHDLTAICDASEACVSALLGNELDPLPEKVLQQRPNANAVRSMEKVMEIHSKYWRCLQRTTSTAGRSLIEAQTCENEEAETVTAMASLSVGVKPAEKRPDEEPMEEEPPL
Chain of Histone deacetylase 5 (Homo sapiens) (Q9UQL6 whole entry): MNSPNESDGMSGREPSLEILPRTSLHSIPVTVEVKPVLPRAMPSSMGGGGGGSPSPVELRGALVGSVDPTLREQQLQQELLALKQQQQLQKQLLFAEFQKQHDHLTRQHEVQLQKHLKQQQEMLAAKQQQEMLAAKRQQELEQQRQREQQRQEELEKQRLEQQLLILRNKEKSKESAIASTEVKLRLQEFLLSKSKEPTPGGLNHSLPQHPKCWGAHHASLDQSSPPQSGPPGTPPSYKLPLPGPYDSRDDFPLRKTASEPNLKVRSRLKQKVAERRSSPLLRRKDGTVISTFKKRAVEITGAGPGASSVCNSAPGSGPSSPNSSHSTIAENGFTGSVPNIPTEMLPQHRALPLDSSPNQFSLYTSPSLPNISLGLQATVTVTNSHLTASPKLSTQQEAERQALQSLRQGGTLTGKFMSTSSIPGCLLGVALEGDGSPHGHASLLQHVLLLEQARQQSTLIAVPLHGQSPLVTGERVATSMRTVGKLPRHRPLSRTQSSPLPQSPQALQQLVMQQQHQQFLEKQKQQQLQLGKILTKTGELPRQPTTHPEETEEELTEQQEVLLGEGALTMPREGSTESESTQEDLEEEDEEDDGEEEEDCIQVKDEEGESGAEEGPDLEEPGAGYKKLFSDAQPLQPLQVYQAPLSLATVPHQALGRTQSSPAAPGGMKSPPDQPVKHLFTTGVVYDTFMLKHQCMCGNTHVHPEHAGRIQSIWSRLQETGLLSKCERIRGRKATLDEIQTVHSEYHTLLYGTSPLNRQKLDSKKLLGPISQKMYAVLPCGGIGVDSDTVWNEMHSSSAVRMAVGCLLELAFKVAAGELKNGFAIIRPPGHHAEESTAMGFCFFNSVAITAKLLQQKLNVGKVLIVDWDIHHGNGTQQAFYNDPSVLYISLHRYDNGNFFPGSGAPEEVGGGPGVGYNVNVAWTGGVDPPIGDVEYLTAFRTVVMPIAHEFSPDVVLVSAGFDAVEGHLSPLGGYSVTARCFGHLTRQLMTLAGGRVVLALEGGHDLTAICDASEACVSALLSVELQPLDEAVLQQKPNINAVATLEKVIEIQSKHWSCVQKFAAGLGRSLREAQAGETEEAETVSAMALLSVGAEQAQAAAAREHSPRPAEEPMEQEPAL
Chain of Histone deacetylase 2 (Q92769 whole entry): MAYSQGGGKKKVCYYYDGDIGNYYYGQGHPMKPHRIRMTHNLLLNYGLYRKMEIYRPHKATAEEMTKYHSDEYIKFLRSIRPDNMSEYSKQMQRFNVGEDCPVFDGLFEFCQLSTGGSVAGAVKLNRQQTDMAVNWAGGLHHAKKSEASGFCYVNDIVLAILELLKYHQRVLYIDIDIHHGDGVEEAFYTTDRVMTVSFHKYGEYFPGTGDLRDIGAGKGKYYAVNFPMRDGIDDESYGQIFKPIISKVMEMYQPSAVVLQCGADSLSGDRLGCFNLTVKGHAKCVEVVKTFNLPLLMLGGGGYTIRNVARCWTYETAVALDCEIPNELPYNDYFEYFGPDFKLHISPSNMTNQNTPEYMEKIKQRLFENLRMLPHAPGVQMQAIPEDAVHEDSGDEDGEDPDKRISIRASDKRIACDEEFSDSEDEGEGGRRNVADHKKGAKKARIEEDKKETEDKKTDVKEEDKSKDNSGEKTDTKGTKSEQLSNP
Chain of Histone deacetylase 1 (Q13547 whole entry): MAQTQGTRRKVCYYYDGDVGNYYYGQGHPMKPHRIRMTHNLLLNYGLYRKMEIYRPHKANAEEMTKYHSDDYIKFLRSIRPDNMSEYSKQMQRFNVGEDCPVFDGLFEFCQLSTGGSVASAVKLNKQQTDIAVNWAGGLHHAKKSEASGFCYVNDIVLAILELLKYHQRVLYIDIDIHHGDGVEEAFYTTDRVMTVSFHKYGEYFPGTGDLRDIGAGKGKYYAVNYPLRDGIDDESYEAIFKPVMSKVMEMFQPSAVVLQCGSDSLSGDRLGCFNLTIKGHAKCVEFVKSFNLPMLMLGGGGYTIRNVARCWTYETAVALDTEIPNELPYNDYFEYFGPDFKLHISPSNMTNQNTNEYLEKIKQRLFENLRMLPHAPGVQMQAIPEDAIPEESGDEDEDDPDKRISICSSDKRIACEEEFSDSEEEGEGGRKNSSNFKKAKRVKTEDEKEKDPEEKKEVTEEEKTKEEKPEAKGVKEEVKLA

inhibition [1] | inhibition [2] [%] | inhibition [3] | inhibition [4] | inhibition (Histone deacetylase 2) | inhibition (Histone deacetylase 1) | inhibition [5] [%] | IC50 (Histone deacetylase 2) [µM] | IC50 (Histone deacetylase 1) [µM] | SMILES
inactive | 59 | inactive | inactive | inactive | inactive | 62 |  |  | NC(=O)C1CC(c2ccccc2)Cc2c(-c3ccc(Cl)cc3)n[nH]c21 (mixture of isomers)
inactive |  | inactive | inactive | inactive | inactive | 43 |  |  | NC(=O)C1CCCc2c(-c3ccc(Cl)cc3)n[nH]c21 (racemic)
 |  |  |  |  |  |  | > 10 | > 10 | NC(=O)C1CCCc2c(-c3ccc(Cl)c(Cl)c3)n[nH]c21 (racemic)
inactive |  | inactive | inactive | inactive | inactive | 44 |  |  | NC(=O)C1CCCc2c(-c3ccc(Cl)c(F)c3)n[nH]c21 (racemic)
inactive |  | inactive | inactive | inactive | inactive | 47 |  |  | NC(=O)C1CCCc2c(-c3ccc(Br)cc3)n[nH]c21 (racemic)
inactive |  | inactive | inactive | inactive | inactive | 36 |  |  | Cc1ccc(-c2n[nH]c3c2CCCC3C(N)=O)cc1 (racemic)
inactive |  | inactive | inactive | inactive | inactive | < 20 |  |  | NC(=O)C1CCCc2c(-c3cc(Br)cs3)n[nH]c21 (racemic)
inactive |  | inactive | inactive | inactive | inactive |  |  |  | NC(=O)C1CCCc2c(-c3cc4ccccc4s3)n[nH]c21 (racemic)
inactive |  | inactive | inactive | inactive | inactive |  |  |  | NC(=O)C1CCCc2c(-c3cc4ccccc4o3)n[nH]c21 (racemic)
inactive |  | inactive | inactive | inactive | inactive |  |  |  | NC(=O)C1CCCc2c(-c3nc4ccccc4s3)n[nH]c21 (racemic)
inactive |  | inactive | inactive | inactive | inactive |  |  |  | Cn1c(-c2n[nH]c3c2CCCC3C(N)=O)cc2ccccc21 (racemic)
inactive |  | inactive | inactive | inactive | inactive |  |  |  | NC(=O)C1CCCCc2c(-c3ccc(Cl)cc3)n[nH]c21 (racemic)
inactive |  | inactive | inactive | inactive | inactive |  |  |  | CC1(C)Cc2c(-c3ccc(Cl)cc3)n[nH]c2C(C(N)=O)C1 (racemic)
inactive | < 20 | inactive | inactive | inactive | inactive | < 20 |  |  | CC1(C)CCC(C(N)=O)c2[nH]nc(-c3ccc(Cl)cc3)c21 (racemic)
inactive | 53 | inactive | inactive | inactive | inactive | 67 |  |  | CC1(C)Cc2c(-c3cc4ccccc4s3)n[nH]c2C(C(N)=O)C1 (racemic)
inactive | 56 | inactive | inactive | inactive | inactive | 42 |  |  | CC1(C)Cc2c(-c3ccc(Br)cc3)n[nH]c2C(C(N)=O)C1 (racemic)
inactive | 23 | inactive | inactive | inactive | inactive | 28 |  |  | CC1(C)Cc2c(-c3ccc(Cl)c(Cl)c3)n[nH]c2C(C(N)=O)C1 (racemic)
inactive | < 20 | inactive | inactive | inactive | inactive | < 20 |  |  | Cn1c(-c2n[nH]c3c2CC(C)(C)CC3C(N)=O)cc2ccccc21 (racemic)
inactive | < 20 | inactive | inactive | inactive | inactive | < 20 |  |  | NC(=O)C1CC2(Cc3c(-c4ccc(Cl)cc4)n[nH]c31)OCCO2 (racemic)
inactive | 28 | inactive | inactive | inactive | inactive | 22 |  |  | NC(=O)C1CCCCCc2c(-c3ccc(Cl)cc3)n[nH]c21 (racemic)
inactive | 48 | inactive | inactive | inactive | inactive | 44 |  |  | NC(=O)C1CCCc2c(-c3csc4ccccc34)n[nH]c21 (racemic)
inactive | 42 | inactive | inactive | inactive | inactive | 50 |  |  | NC(=O)C1Cc2ccccc2Cc2c(-c3ccc(Cl)cc3)n[nH]c21 (racemic)
